ChEMBL document CHEMBL4828732, “Synthesis and biological evaluation of selective survivin inhibitors derived from the MX-106 hydroxyquinoline scaffold” (Eur J Med Chem, 2021)
Calls of active or inactive are those of the source. The rule behind the calls is not given here.

Columns and labels:
[1] = Resistance index, ratio of IC50 for antiproliferation activity against human MDA-MB-435/LCC6MDR cells to IC50 for antiproliferation activity against human MDA-MB-435 cells assessed as cell growth inhibition measured after 72 hrs by MTS assay; type: functional
A-375 [2] = assay: Downregulation of survivin protein expression in human A-375 cells at 10 uM measured after 24 hrs by Westernblot analysis; type: functional, cell-based
How it was run: (§1)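 A375 cells (2 × 10⁶ per 10-cm dish) attached overnight, then treated 24 h in DMEM with 1, 5 or 10 μM. Lysed in RIPA with protease/phosphatase inhibitors; protein measured by Bradford. 50 μg run on SDS-PAGE, transferred to PVDF, blocked in 5% milk, probed overnight at 4°C for survivin, cleaved PARP, cIAP1, XIAP, Livin, with HRP-GAPDH as loading control; ECL detection.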

A-375 [3] = assay: Induction of apoptosis in human A-375 cells assessed as increase in cleaved PARP level after 24 hrs by Western blot analysis; type: functional, cell-based; how it was run: as §1
[4] = Metabolic stability of the compound in rat liver microsomes assessed as half life at 10 uM incubated for 10 mins in presence of NADPH by UPLC-MS analysis; type: ADME, Microsome
[5] = Metabolic stability of the compound in mouse liver microsomes assessed as clearance at 10 uM incubated for 10 mins in presence of NADPH by UPLC-MS analysis; type: ADME, Microsome
[6] = Metabolic stability of the compound in rat liver microsomes assessed as clearance at 10 uM incubated for 10 mins in presence of NADPH by UPLC-MS analysis; type: ADME, Microsome
A-375 [7] = assay: cells; details: Homo sapiens, A-375, 72 h
MDA-MB-435 = assay: cells; details: Homo sapiens, MDA-MB-435, 72 h
RPMI-7951 = assay: cells; details: Homo sapiens, RPMI-7951, 72 h
MDA-MB-453 = assay: cells; details: Homo sapiens, MDA-MB-453, 72 h
SK-BR-3 = assay: cells; details: Homo sapiens, SK-BR-3, 72 h
MDA-MB-435/LCC6MDR1 = assay: cells; details: Homo sapiens, MDA-MB-435, 72 h
OVCAR-3 [8] = assay: cells; details: Homo sapiens, OVCAR-3, 72 h
OVCAR-8 [9] = assay: cells; details: Homo sapiens, OVCAR-8, 72 h
[10] = Metabolic stability of the compound in human liver microsomes assessed as clearance at 10 uM incubated for 240 mins in presence of NADPH by UPLC-MS analysis; details: 4 h
OVCAR-8 [11] = assay: Downregulation of survivin protein expression in human OVCAR-8 cells measured after 24 hrs by Westernblot analysis; type: functional, cell-based
How it was run: (§2)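 Ovarian cancer cells treated 24 h at 2 and 4 μM, or vehicle, in serum-free RPMI 1640. Lysed in RIPA with protease inhibitor; 100 μg protein per lane run on 10% SDS-PAGE, transferred to PVDF, blocked in 5% milk. Probed for survivin, MCL1 and GAPDH; HRP secondary with ECL detection.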

OVCAR-3 [12] = assay: Downregulation of survivin protein expression in human OVCAR-3 cells measured after 24 hrs by Westernblot analysis; type: functional, cell-based; how it was run: as §2
SK-OV-3 = assay: Downregulation of survivin protein expression in human SK-OV-3 cells measured after 24 hrs by Westernblot analysis; type: functional, cell-based; how it was run: as §2
[13] = Metabolic stability of the compound in mouse liver microsomes assessed as half life at 10 uM incubated for 10 mins in presence of NADPH by UPLC-MS analysis; type: ADME, Microsome
[14] = Metabolic stability of the compound in human liver microsomes assessed as half life at 10 uM incubated for 10 mins in presence of NADPH by UPLC-MS analysis; type: ADME, Microsome
A-375 [15] = assay: Downregulation of survivin protein expression in human A-375 cells measured after 24 hrs by Westernblot analysis; type: functional, cell-based; how it was run: as §1
A-375 [16] = assay: Induction of apoptosis in human A-375 cells assessed as increase in cleaved […] level after 24 hrs by Western blot analysis; type: functional, cell-based
A-375 [17] = assay: Antitumor activity against human A-375 cells xenografted in NSG mouse assessed as tumor growth inhibition at 20 to 40 mg/kg, ip administrated 3 times a week for 15 days; type: functional, organism-based; details: dose 20-40 mg/kg, time 15.0 day
[18] = Toxicity in NSG mouse xenografted with human A-375 cells assessed as reduction in body weight at 20 mg/kg, ip administrated 3 times a week for 15 days; type: organism-based; details: in vivo, 360 h, time 15 day
[19] = Toxicity in NSG mouse xenografted with human A-375 cells assessed as reduction in body weight at 40 mg/kg, ip administrated 3 times a week for 15 days; type: organism-based; details: in vivo, 360 h, time 15 day
A-375 [20] = assay: Antitumor activity against human A-375 cells xenografted in NSG mouse assessed as reduction in tumor weight at 20 mg/kg, ip administrated 3 times a week for 15 days; type: functional; parameters: scale not given: the % may be the effect or the level left; details: time 15 day
A-375 [21] = assay: Antitumor activity against human A-375 cells xenografted in NSG mouse assessed as reduction in tumor weight at 40 mg/kg, ip administrated 3 times a week for 15 days; type: functional; parameters: scale not given: the % may be the effect or the level left; details: time 15 day
[22] = Toxicity in NSG mouse xenografted with human OVCAR-8 cells assessed as reduction in body weight at 20 mg/kg, ip administrated 3 times a week for 15 days; type: organism-based; details: in vivo, 360 h, time 15 day
OVCAR-8 [23] = assay: Antitumor activity against luciferase-tagged human OVCAR-8 cells xenografted into left side ovarian bursa of NSG mouse assessed as reduction in number of metastatic tumor in kidney at 20 mg/kg, […] by histological analysis; type: functional, organism-based
OVCAR-8 [24] = assay: Antitumor activity against luciferase-tagged human OVCAR-8 cells xenografted into left side ovarian bursa of NSG mouse assessed as reduction in number of metastatic tumor in spleen at 20 mg/kg, […] by histological analysis; type: functional, organism-based
OVCAR-8 [25] = assay: Antitumor activity against luciferase-tagged human OVCAR-8 cells xenografted into left side ovarian bursa of NSG mouse assessed as reduction in number of metastatic tumor in stomach at 20 mg/kg, ip administrated […] by histological analysis; type: functional, organism-based
OVCAR-8 [26] = assay: Antitumor activity against luciferase-tagged human OVCAR-8 cells xenografted into left side ovarian bursa of NSG mouse assessed as reduction in number of metastatic tumor in intestine at 20 mg/kg, ip administrated 3 times a week for 15 days by histological analysis; type: functional, organism-based; details: time 15.0 day
OVCAR-8 [27] = details: Homo sapiens, dose 20.0 mg/kg, time 15.0 day
OVCAR-8 [28] = assay: Antitumor activity against human OVCAR-8 cells xenografted in NSG mouse assessed as tumor weight at 20 mg/kg, ip administrated 3 times a week for 15 days; details: time 15 day
OVCAR-8 [29] = assay: Antitumor activity against luciferase-tagged human OVCAR-8 cells xenografted into left side ovarian bursa of NSG mouse assessed as reduction in number of metastatic tumor at 20 mg/kg, ip administrated 3 times a week for 15 days by histological analysis; details: time 15.0 day

| t1/2 [4] [h] | CLH [5] [µL/min/mg] | CLH [6] [µL/min/mg] | IC50 (A-375 [7]) [nM] | IC50 (MDA-MB-435) [nM] | IC50 (RPMI-7951) [nM] | IC50 (MDA-MB-453) [nM] | IC50 (SK-BR-3) [nM] | IC50 (MDA-MB-435/LCC6MDR1) [nM] | IC50 (OVCAR-3 [8]) [nM] | IC50 (OVCAR-8 [9]) [nM] | CLH [10] [µL/min/mg] | t1/2 [14] [h] | SMILES | Ratio IC50 [1] | Activity (A-375 [3]) | Activity (OVCAR-8 [11]) | Activity (OVCAR-3 [12]) | Activity (SK-OV-3) | other results |
| --- | --- | --- | --- | --- | --- | --- | --- | --- | --- | --- | --- | --- | --- | --- | --- | --- | --- | --- | --- |
| 2.5 | 5.5 | 9.2 | 500 | 500 | 700 | 500 | 800 | 1400 | 1300 | 2600 | 3.2 | – | CC(C)c1ccc(COCc2cc(-c3ccccc3)c(O)c3ncccc23)cc1 | 2.6 | Active | – | – | – | Activity (A-375 [2]): inactive |
| 0.9 | 24.3 | 24.8 | 600 | 2600 | 600 | 2800 | 2700 | 900 | 800 | 1300 | 10 | 2.3 | Oc1c(CN2CCCC2)cc(Cn2ncc(-c3cccc(Br)c3)n2)c2cccnc12 | 0.4 | – | Active | Active | Active | t1/2 [13]: 1 h |
| 1.6 | 21.6 | 14.2 | – | – | – | – | – | – | – | – | 15.7 | 1.5 | Oc1c(CN2CCCCC2)cc(Cn2ncc(-c3ccc(C(F)(F)F)cc3)n2)c2cccnc12 | – | Active | Active | Active | Active | Activity (A-375 [15]): Dose-Dependent Effect; Activity (A-375 [16]): Active; Activity (A-375 [17]): Dose-Dependent Effect; Activity [18]: Non-Toxic; Activity [19]: Non-Toxic; Activity (A-375 [20]): 32%; Activity (A-375 [21]): 55%; Activity [22]: Non-Toxic; Activity (OVCAR-8 [23]): Active; Activity (OVCAR-8 [24]): Active; Activity (OVCAR-8 [25]): Active; Activity (OVCAR-8 [26]): inactive; inhibition (OVCAR-8 [27]): Active; tumor weight (OVCAR-8 [28]): 0.11 g; Activity (OVCAR-8 [29]): Active |
